# Assay outcomes: PubChem, several laboratories
# Most compounds without a hit are left out; they make up all but 2% or so of the library.
# PvdQ acylase = P. aeruginosa PvdQ acylase inhibition | AID 488965 | 340,000 compounds, 0.063% hits | purified PvdQ acylase, fluorescence plate reader | inhibition, % at 10 µM; in the data active = inhibition above about 30%, passing the limit was not always enough;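 also: 0% = vehicle neutral wells and 100% = reference inhibitor wells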
# PLCb3 inh = PLC-beta3 (human) inhibition, primary screen | 370,000 compounds, 0.18% hits | Purified PLC-beta3, fluorogenic substrate, fluorescence | AID 720704 | Q01970 | inhibition, % at 12.2 µM; in the data active = inhibition above about 11%;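 also: 0% = median of compound wells on plate and 100% = full blocker control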
# VIM-2 inh = blocks Pseudomonas aeruginosa VIM-2 metallo-beta-lactamase | purified VIM-2, nitrocefin hydrolysis, epi-absorbance fluorescence | inhibition, % at 5.6 µM | 290,000 compounds, 0.89% hits;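 active = inhibition above the mean of all tested compounds plus 3 SD, cutoff set per screening run, cut at about 7.5% in these data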;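 also: red hydrolysis product quenches plate fluorescence so inhibitors raise well fluorescence; 0% = enzyme with DMSO and 100% = DMSO without enzyme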
# IMP-1 inh-1 = blocks Pseudomonas aeruginosa IMP-1 metallo-beta-lactamase; 290,000 compounds, 0.45% hits; inhibition, % at 5.6 µM; purified IMP-1, nitrocefin hydrolysis, epi-absorbance fluorescence; AID 1556;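 active = inhibition above the mean plus 3 SD of all compounds in the same screening run, cut at about 4.5% in these data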;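 also: 0% = IMP-1 with DMSO and 100% = DMSO wells lacking enzyme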
#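 System: Purified IMP-1 | Read-out basis: Percent enzyme inhibition | Controls: IMP-1 with DMSO as 0%, enzyme-free DMSO as 100% | Replicates: One well per compound | Doses: 5.6 µM nominal single concentration | Detection: Epi-absorbance fluorescence, 480 nm excitation, 530 nm emission | Incubation: 25 °C, 15 min preincubation, 25 min reaction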
# PLC-gamma1 inh = inhibitors of human phospholipase C gamma1 | purified PLC-gamma1, fluorogenic substrate, fluorescence | AID 720700 | P19174 | 370,000 compounds, 0.84% hits | inhibition, % at 12.2 µM; in the data active = inhibition above about 9.5%
# IMP-1 inh-2 = blocks IMP-1 metallo-beta-lactamase in VIM-2 selectivity screen; 1,300 tested, under 10 active; AID 1856; inhibition, % at 5.6 µM; purified IMP-1, nitrocefin hydrolysis, epi-absorbance fluorescence; shares compounds with VIM-2 inh; call rule not given here;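 also: 0% = enzyme with vehicle and 100% = vehicle without enzyme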
# VIM-2 FRET ctr = VIM-2 FRET inhibition, artifact counter-screen | shares compounds with VIM-2 inh | purified VIM-2, CCF2 FRET substrate hydrolysis | inhibition, % at 5.6 µM | 1,300 compounds, 23% hits | AID 1857;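 active = inhibition above the mean of all tested compounds plus 3 SD, cut at about 19% in these data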;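 also: 0% = VIM-2 plus DMSO and 100% = no enzyme wells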
# TEM-1 inh = TEM-1 inhibition, counter-screen for VIM-2 inhibitors. shares compounds with VIM-2 inh. Purified TEM-1, nitrocefin hydrolysis, epi-absorbance fluorescence. inhibition, % at 5.6 µM. 1,300 compounds, 3% hits. AID 1866;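 active = inhibition above that campaign's mean inhibition plus 3 SD, cut at about 0.46% in these data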;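 also: 0% = TEM-1 with DMSO and 100% = TEM-1 with 100 µM potassium clavulanate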
# Target sequence (P62593 whole entry, looked up): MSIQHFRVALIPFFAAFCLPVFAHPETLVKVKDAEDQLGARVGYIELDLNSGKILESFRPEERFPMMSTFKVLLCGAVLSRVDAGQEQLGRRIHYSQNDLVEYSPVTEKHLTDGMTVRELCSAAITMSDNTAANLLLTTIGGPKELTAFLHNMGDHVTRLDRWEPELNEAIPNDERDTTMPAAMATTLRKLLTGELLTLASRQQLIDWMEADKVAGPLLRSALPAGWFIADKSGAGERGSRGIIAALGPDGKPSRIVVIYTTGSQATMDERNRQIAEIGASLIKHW
# VIM-2 confirm 2 = confirmation of P. aeruginosa VIM-2 metallo-beta-lactamase inhibitors; shares compounds with VIM-2 inh; purified VIM-2, nitrocefin hydrolysis, epi-absorbance; inhibition, % at 5.6 µM; 1,300 compounds, 96% hits; AID 2187;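 active = inhibition of the VIM-2 beta-lactamase enzyme above about 11% from the earlier first-round screen, limit read from the data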;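 also: 0% = VIM-2 with DMSO and 100% = buffer wells without enzyme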
# * hit, by the source's call; i = inactive; nt = no result shown.
SMILES,PvdQ acylase,PLCb3 inh,VIM-2 inh,IMP-1 inh-1,PLC-gamma1 inh,IMP-1 inh-2,VIM-2 FRET ctr,TEM-1 inh,VIM-2 confirm 2
CCc1cc(=O)oc2c(C)c(OCC(=O)N3CCC[C@@H]3C(=O)O)ccc12,2,-22,23*,-2,-17,-3,39*,-7,29*
CN=C(Nc1ccc(Cl)cc1)c1ccc(C(F)(F)F)cc1,0,5,-3,-2,15*,nt,nt,nt,nt
COc1ccc(C(=O)CSc2nnc3ccc(-c4ccccn4)nn23)cc1,4,-11,2,-1,-2,nt,nt,nt,nt
O=C(NC(c1ccc(Cl)cc1)c1ccsc1)C1CCN(Cc2ccc(Oc3ccccc3)cc2)CC1 (centres undefined),nt,1,nt,nt,-1,nt,nt,nt,nt
Cc1ccc(C(=O)Nc2ccc(S(=O)(=O)NCc3ccco3)cc2)cc1,-8,-1,-3,-5,1,nt,nt,nt,nt
COc1cccc(-c2nnc3sc(-c4ccccn4)nn23)c1,8,-14,15*,-3,-5,-4,-2,-7,23*
CCN1CCN(CC(=O)n2c3c(c4ccccc42)CC(C)CC3)CC1 (centres undefined),-8,-65,19*,0,-52,-1,28*,-3,29*
COc1cc([N+](=O)[O-])ccc1-c1ccc(/C=N\n2cnnc2)o1,-6,-20,45*,0,-11,-2,-2,-2,45*
COc1ccc2c(C)cc3n[nH]c(=S)n3c2c1,-9,i,13*,-2,-425,-3,21*,-7,19*
O=C1C(Br)=Cc2cccc3cccc1c23,2,-294,15*,0,-186,-2,1,-6,20*
CC1CCN(CCCNC(=O)c2cc3c(Cl)nc4ccccc4c3s2)CC1,-18,-2,23*,0,1,-2,9,-4,32*
Cc1ccc(N2CC(C(=O)NCc3nnnn3-c3ccc(C)c(C)c3)CC2=O)cc1 (centres undefined),8,-10,1,-2,1,nt,nt,nt,nt
C#CCNC(=O)C[C@@H]1C(=O)N2CCCC3=C2[C@@]1(C(=O)OC)CCCC3,nt,1,nt,nt,2,nt,nt,nt,nt
O=C(COc1ccc2c3c(c(=O)oc2c1)CCC3)NCc1ccccn1,-12,-16,17*,1,-7,-3,-1,-7,23*
CCOC(=O)C(=CNc1ccc(NC2=NCC(C)S2)cc1)C(=O)OCC (centres undefined),-3,-119,28*,-2,-97,-2,-7,-6,44*
Oc1ccc(Oc2ccc3c(C(F)(F)F)cc(C(F)(F)F)nc3n2)cc1,-15,2,13*,-1,2,-3,-1,-6,28*
Cc1c(OCC(=O)NCCCn2ccnc2)ccc2c3c(c(=O)oc12)CCC3,-14,-15,48*,-1,-7,-3,-8,-13,58*
O=C(Cn1cc([N+](=O)[O-])cn1)N1CCc2ccccc21,3,0,2,0,-2,nt,nt,nt,nt
COC(=O)[C@]12C[C@H](CC(=O)NCCCCc3ccccc3)C(=O)N(Cc3ccc(Cl)cc3Cl)C1=C[C@H](COCc1ccccc1)O[C@@H]2C,nt,1,nt,nt,-1,nt,nt,nt,nt
Cc1cccn2c(=O)c3cc(C(=O)NCCCN4CCCC4=O)n(C)c3nc12,-9,i,17*,-1,i,-2,-8,1.2*,26*
CN1CCN(c2nc(-c3ccccc3Cl)nc3ccccc23)CC1,-9,5,-1,-3,1,nt,nt,nt,nt
C=CCOc1ccc2ccccc2c1CNn1c(C)n[nH]c1=S,-5,-8,17*,-2,-2,-4,33*,-6,20*
CN1CCN(c2ccc(NC(=O)c3ccc(-c4ccc(Br)cc4)o3)cc2)CC1,9,-22,24*,-1,-13,-2,-3,-8,34*
C=CCn1c(SCC(=O)O)nnc1-c1ccco1,nt,1,nt,nt,-3,nt,nt,nt,nt
COC(=O)C1CN(Cc2ccc(Cl)cc2)CCS(=O)(=O)N1Cc1cn(Cc2ccccc2)nn1 (centres undefined),nt,0,nt,nt,1,nt,nt,nt,nt
SMILES,PvdQ acylase,PLCb3 inh,VIM-2 inh,IMP-1 inh-1,PLC-gamma1 inh,IMP-1 inh-2,VIM-2 FRET ctr,TEM-1 inh,VIM-2 confirm 2
CC(C)c1cc(N2CCN(C(=O)c3ccco3)CC2)n2c(nc3ccccc32)c1C#N,2,i,15*,-1,-474,-4,-6,-5,32*
CC(COc1cc(F)cc(F)c1)CN1CCC(C(O)(c2ccccc2)c2ccccc2)CC1 (centres undefined),nt,8,nt,nt,3,nt,nt,nt,nt
O=C1N=C(c2ccccc2)C(c2ccccc2)N1 (centres undefined),-16,-206,15*,-3,-150,-2,-5,-6,51*
COC(=O)C[C@H]1CC[C@@H]2[C@H](COc3ccc(NC(=O)C(C)C)cc3C(=O)N2C)O1,nt,4,nt,nt,8,nt,nt,nt,nt
NC(=S)NNc1cccc2cccnc12,7,-20,18*,-3,-10,-5,-15,-10,15*
S=c1[nH]nc(-c2cc(-c3ccccc3)n[nH]2)n1N=Cc1c[nH]c2ccccc12,nt,-2,nt,nt,0,nt,nt,nt,nt
CC(=O)c1c(C)n(-c2ccc(Cl)cc2)c2ccc(O)cc12,-12,-3,14*,-1,1,-2,24*,-4,16*
COc1ccc(OC)c(S(=O)(=O)n2c(CN3CCOCC3)nc3ccccc32)c1,nt,-2,nt,nt,0,nt,nt,nt,nt
COc1ccc(-c2nc(C#N)c(NCCCn3ccnc3)o2)cc1OC,-10,i,17*,0,-487,-2,-15,-5,43*
O=C(OCc1cn(Cc2ccc(F)c(F)c2)nn1)N1CCOCC1,nt,-6,nt,nt,2,nt,nt,nt,nt
Cc1cccc(NC(=O)C2CCN(c3nnc(-n4cccc4)s3)CC2)c1C,nt,5,nt,nt,-7,nt,nt,nt,nt
O=C(CSc1nnc(-c2cccc(Cl)c2)n1Cc1ccco1)c1ccc(F)cc1,nt,-1,nt,nt,-1,nt,nt,nt,nt
COc1ccc(C)cc1Nc1c2c(nc3ccccc13)CCC2,-15,-7,19*,-1,-5,-3,0,-6,28*
CCc1nc(Nc2ccc(N3CCN(C(C)=O)CC3)cc2)c2oc3ccccc3c2n1,-3,-128,82*,-1,-115,-3,0,-6,84*
O=C(CCc1ccccc1-c1ccccc1CCNC(=O)c1ccccc1)NCc1ccccc1,nt,3,nt,nt,0,nt,nt,nt,nt
CCCOc1ccc(C(=O)Nc2ccc(NC(=O)c3cccs3)cc2)cc1,-10,0,-1,-3,2,nt,nt,nt,nt
O=C(NCC(c1ccco1)N1CCN(c2ccccc2F)CC1)C(=O)NC1CC1 (centres undefined),-14,-5,nt,nt,0,nt,nt,nt,nt
CC1CCCCN1CCNC(=O)c1cc2c(=O)n(C)c3ccccc3c2n1C (centres undefined),-3,-17,20*,-4,-15,-2,4,-7,31*
